Experiments:
Assay type in all cases: functional
Staphylococcus aureus [1] = assay: Antibacterial activity against Staphylococcus aureus RN4220 assessed as growth inhibition at 50 ug/ml after 16 hrs by spectrophotometric analysis; details: RN4220, 16 h, read-out: GI
Outline: (§1)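 Growth inhibition read as OD600 on 300 µL culture samples, with untreated control cultures taken as maximum growth. Percent inhibition = (OD600 control − OD600 treated) × 100 / OD600 control. Parent antibiotics and their conjugates were run in parallel at three concentrations per compound, in biological duplicate.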

Bacillus subtilis [2] = assay: Antibacterial activity against Bacillus subtilis 168 assessed as growth inhibition at 40 ug/ml after 16 hrs by spectrophotometric analysis; details: subsp. subtilis str. 168, 16 h, read-out: GI; outline: as §1
Staphylococcus aureus [3] = assay: Antibacterial activity against Staphylococcus aureus RN4220 assessed as growth inhibition at 200 ug/ml after 16 hrs by spectrophotometric analysis; details: RN4220, 16 h, read-out: GI; outline: as §1
Escherichia coli [4] = assay: Antibacterial activity against Escherichia coli DH5alpha assessed as growth inhibition at 10 ug/ml after 16 hrs by spectrophotometric method; details: DH5[alpha], read-out: GI; outline: as §1
Staphylococcus aureus [5] = assay: Antibacterial activity against Staphylococcus aureus RN4220 assessed as growth inhibition at 100 ug/ml after 16 hrs by spectrophotometric analysis; details: RN4220, 16 h, read-out: GI; outline: as §1
Bacillus subtilis [6] = assay: Antibacterial activity against Bacillus subtilis 168 assessed as growth inhibition at 20 ug/ml after 16 hrs by spectrophotometric analysis; details: subsp. subtilis str. 168, 16 h, read-out: GI; outline: as §1
Bacillus subtilis [7] = assay: Antibacterial activity against Bacillus subtilis 168 assessed as growth inhibition at 10 ug/ml after 16 hrs by spectrophotometric analysis; details: subsp. subtilis str. 168, 16 h, read-out: GI; outline: as §1
Escherichia coli [8] = assay: Antibacterial activity against Escherichia coli DH5alpha assessed as growth inhibition at 2.5 ug/ml after 16 hrs by spectrophotometric method; details: DH5[alpha], read-out: GI; outline: as §1
Escherichia coli [9] = assay: Antibacterial activity against Escherichia coli DH5alpha assessed as growth inhibition at 5 ug/ml after 16 hrs by spectrophotometric method; details: DH5[alpha], read-out: GI; outline: as §1
Staphylococcus aureus [10] = assay: Antibacterial activity against Staphylococcus aureus RN4220 assessed as growth inhibition at 300 ug/ml after 16 hrs by spectrophotometric analysis; details: RN4220, 16 h, read-out: GI; outline: as §1
Staphylococcus aureus [11] = assay: Antibacterial activity against Staphylococcus aureus RN4220 assessed as growth inhibition at 75 ug/ml after 16 hrs by spectrophotometric analysis; details: RN4220, 16 h, read-out: GI; outline: as §1
Escherichia coli [12] = assay: Antibacterial activity against Escherichia coli DH5alpha assessed as growth inhibition at 50 ug/ml after 16 hrs by spectrophotometric method; details: DH5[alpha], read-out: GI; outline: as §1
Escherichia coli [13] = assay: Antibacterial activity against Escherichia coli DH5alpha assessed as growth inhibition at 75 ug/ml after 16 hrs by spectrophotometric method; details: DH5[alpha], read-out: GI; outline: as §1
Staphylococcus aureus [14] = assay: Antibacterial activity against Staphylococcus aureus RN4220 assessed as growth inhibition at 150 ug/ml after 16 hrs by spectrophotometric analysis; details: RN4220, 16 h, read-out: GI; outline: as §1
Escherichia coli [15] = assay: Antibacterial activity against Escherichia coli DH5alpha assessed as growth inhibition at 100 ug/ml after 16 hrs by spectrophotometric method; details: DH5[alpha], read-out: GI; outline: as §1
Staphylococcus aureus [16] = assay: Antibacterial activity against Staphylococcus aureus RN4220 assessed as growth inhibition at 60 ug/ml after 16 hrs by spectrophotometric analysis; details: RN4220, 16 h, read-out: GI; outline: as §1
Pseudomonas aeruginosa [17] = assay: Antibacterial activity against Pseudomonas aeruginosa PAO1 assessed as growth inhibition at 10 ug/ml after 16 hrs by spectrophotometric analysis; details: PAO1, 16 h, read-out: GI; outline: as §1
Escherichia coli [18] = assay: Antibacterial activity against Escherichia coli DH5alpha assessed as growth inhibition at 3 ug/ml after 16 hrs by spectrophotometric method; details: DH5[alpha], read-out: GI; outline: as §1
Escherichia coli [19] = assay: Antibacterial activity against Escherichia coli DH5alpha assessed as growth inhibition at 0.75 ug/ml after 16 hrs by spectrophotometric method; details: DH5[alpha], read-out: GI; outline: as §1
Escherichia coli [20] = assay: Antibacterial activity against Escherichia coli DH5alpha assessed as growth inhibition at 1.5 ug/ml after 16 hrs by spectrophotometric method; details: DH5[alpha], read-out: GI; outline: as §1
Staphylococcus aureus [21] = assay: Antibacterial activity against Staphylococcus aureus RN4220 assessed as growth inhibition at 15 ug/ml after 16 hrs by spectrophotometric analysis; details: RN4220, 16 h, read-out: GI; outline: as §1
Bacillus subtilis [22] = assay: Antibacterial activity against Bacillus subtilis 168 assessed as growth inhibition at 5 ug/ml after 16 hrs by spectrophotometric analysis; details: subsp. subtilis str. 168, 16 h, read-out: GI; outline: as §1
Staphylococcus aureus [23] = assay: Antibacterial activity against Staphylococcus aureus RN4220 assessed as growth inhibition at 30 ug/ml after 16 hrs by spectrophotometric analysis; details: RN4220, 16 h, read-out: GI; outline: as §1
Pseudomonas aeruginosa [24] = assay: Antibacterial activity against Pseudomonas aeruginosa PAO1 assessed as growth inhibition at 40 ug/ml after 16 hrs by spectrophotometric analysis; details: PAO1, 16 h, read-out: GI; outline: as §1
Pseudomonas aeruginosa [25] = assay: Antibacterial activity against Pseudomonas aeruginosa PAO1 assessed as growth inhibition at 20 ug/ml after 16 hrs by spectrophotometric analysis; details: PAO1, 16 h, read-out: GI; outline: as §1
Escherichia coli [26] = assay: Antibacterial activity against Escherichia coli DH5alpha assessed as growth inhibition at 40 ug/ml after 16 hrs by spectrophotometric method; details: DH5[alpha], read-out: GI; outline: as §1
Staphylococcus aureus [27] = assay: Antibacterial activity against Staphylococcus aureus RN4220 assessed as growth inhibition at 120 ug/ml after 16 hrs by spectrophotometric analysis; details: RN4220, 16 h, read-out: GI; outline: as §1
Staphylococcus aureus [28] = assay: Antibacterial activity against Staphylococcus aureus RN4220 assessed as growth inhibition at 240 ug/ml after 16 hrs by spectrophotometric analysis; details: RN4220, 16 h, read-out: GI; outline: as §1

With `CCn1cc(C(=O)O)c(=O)c2cnc(N3CCN(C(=O)[C@@H](NC(=O)OCc4ccccc4)C(C)C)CC3)nc21` the inhibition of growth at 50 µg/mL (Staphylococcus aureus [1]) was 45.7%, the inhibition of growth at 40 µg/mL (Bacillus subtilis [2]) was 78.2% and the inhibition of growth at 200 µg/mL (Staphylococcus aureus [3]) was 70.6%. For the same compound, the inhibition of growth at 10 µg/mL (Escherichia coli [4]) was 27.2%, the inhibition of growth at 100 µg/mL (Staphylococcus aureus [5]) was 60% and the inhibition of growth at 20 µg/mL (Bacillus subtilis [6]) was 17%. The inhibition of growth at 10 µg/mL (Bacillus subtilis [7]) was 4.69%, the inhibition of growth at 2.5 µg/mL (Escherichia coli [8]) was -9.71% and the inhibition of growth at 5 µg/mL (Escherichia coli [9]) was -6.67%.
In the case of `CCn1cc(C(=O)O)c(=O)c2cnc(N3CCN(C(=O)[C@H](Cc4ccccc4)NC(=O)OCc4ccccc4)CC3)nc21`, the inhibition of growth at 50 µg/mL (Staphylococcus aureus [1]) is reported as 49.6%, the inhibition of growth at 40 µg/mL (Bacillus subtilis [2]) is reported as 77% and the inhibition of growth at 200 µg/mL (Staphylococcus aureus [3]) is reported as 72.9%. For the same compound, the inhibition of growth at 10 µg/mL (Escherichia coli [4]) was 9.45%, the inhibition of growth at 100 µg/mL (Staphylococcus aureus [5]) was 60.1% and the inhibition of growth at 20 µg/mL (Bacillus subtilis [6]) was 13.8%. For the same compound, the inhibition of growth at 10 µg/mL (Bacillus subtilis [7]) was 6.09%, the inhibition of growth at 2.5 µg/mL (Escherichia coli [8]) was -11.5% and the inhibition of growth at 5 µg/mL (Escherichia coli [9]) was -6.38%.
For `Cc1ncc([N+](=O)[O-])n1CCOC(=O)[C@H](C)NC(=O)OCc1ccccc1`, the inhibition of growth at 300 µg/mL (Staphylococcus aureus [10]) was 45.9%, the inhibition of growth at 75 µg/mL (Staphylococcus aureus [11]) was 8.86% and the inhibition of growth at 50 µg/mL (Escherichia coli [12]) was 2.22%. It also gave an inhibition of growth at 75 µg/mL (Escherichia coli [13]) of 3.79%, an inhibition of growth at 150 µg/mL (Staphylococcus aureus [14]) of 22.5% and an inhibition of growth at 100 µg/mL (Escherichia coli [15]) of 8.28%.
Work on `CCn1cc(C(=O)O)c(=O)c2cc(F)c(N3CCN(C(=O)[C@H](C)NC(=O)OCc4ccccc4)CC3)cc21` yielded an inhibition of growth at 60 µg/mL (Staphylococcus aureus [16]) of 91%, an inhibition of growth at 10 µg/mL (Pseudomonas aeruginosa [17]) of -26.8% and an inhibition of growth at 3 µg/mL (Escherichia coli [18]) of 3.52%. For the same compound, the inhibition of growth at 0.75 µg/mL (Escherichia coli [19]) was 0.21%, the inhibition of growth at 1.5 µg/mL (Escherichia coli [20]) was -0.24% and the inhibition of growth at 15 µg/mL (Staphylococcus aureus [21]) was 74.1%. For the same compound, the inhibition of growth at 20 µg/mL (Bacillus subtilis [6]) was 90.5%, the inhibition of growth at 5 µg/mL (Bacillus subtilis [22]) was 92.2% and the inhibition of growth at 30 µg/mL (Staphylococcus aureus [23]) was 81.8%. It also gave an inhibition of growth at 10 µg/mL (Bacillus subtilis [7]) of 91.4%, an inhibition of growth at 40 µg/mL (Pseudomonas aeruginosa [24]) of 20.5% and an inhibition of growth at 20 µg/mL (Pseudomonas aeruginosa [25]) of -14.2%.
`CCn1cc(C(=O)O)c(=O)c2cnc(N3CCN(C(=O)[C@H](CCCCNC(=O)OCc4ccccc4)NC(=O)OCc4ccccc4)CC3)nc21` showed an inhibition of growth at 50 µg/mL (Staphylococcus aureus [1]) of -20.2%, an inhibition of growth at 40 µg/mL (Bacillus subtilis [2]) of 89.9% and an inhibition of growth at 200 µg/mL (Staphylococcus aureus [3]) of 52.4%. It also gave an inhibition of growth at 10 µg/mL (Escherichia coli [4]) of -6.9%, an inhibition of growth at 100 µg/mL (Staphylococcus aureus [5]) of 28.2% and an inhibition of growth at 20 µg/mL (Bacillus subtilis [6]) of -4.87%. For the same compound, the inhibition of growth at 10 µg/mL (Bacillus subtilis [7]) was -7.86%, the inhibition of growth at 2.5 µg/mL (Escherichia coli [8]) was -13.2% and the inhibition of growth at 5 µg/mL (Escherichia coli [9]) was -9.63%.
Work on `CCn1cc(C(=O)O)c(=O)c2cnc(N3CCN(C(=O)CNC(=O)OCc4ccccc4)CC3)nc21` yielded an inhibition of growth at 50 µg/mL (Staphylococcus aureus [1]) of 32.9%, an inhibition of growth at 40 µg/mL (Bacillus subtilis [2]) of 91.7% and an inhibition of growth at 200 µg/mL (Staphylococcus aureus [3]) of 57.4%. The inhibition of growth at 10 µg/mL (Escherichia coli [4]) was -8.93%, the inhibition of growth at 100 µg/mL (Staphylococcus aureus [5]) was 52.2% and the inhibition of growth at 20 µg/mL (Bacillus subtilis [6]) was -7.68%. It also gave an inhibition of growth at 10 µg/mL (Bacillus subtilis [7]) of 88.2%, an inhibition of growth at 2.5 µg/mL (Escherichia coli [8]) of -13.4% and an inhibition of growth at 5 µg/mL (Escherichia coli [9]) of -11.1%.
Work on `Cc1ncc([N+](=O)[O-])n1CCOC(=O)CNC(=O)OCc1ccccc1` yielded an inhibition of growth at 300 µg/mL (Staphylococcus aureus [10]) of 23.6%, an inhibition of growth at 75 µg/mL (Staphylococcus aureus [11]) of 0.33% and an inhibition of growth at 50 µg/mL (Escherichia coli [12]) of 8.23%. For the same compound, the inhibition of growth at 75 µg/mL (Escherichia coli [13]) was 1.61%, the inhibition of growth at 150 µg/mL (Staphylococcus aureus [14]) was 23.5% and the inhibition of growth at 100 µg/mL (Escherichia coli [15]) was 6.59%.
`C[C@H](NC(=O)OCc1ccccc1)C(=O)Nc1ccc(S(=O)(=O)Nc2ncccn2)cc1` was tested, and the inhibition of growth at 60 µg/mL (Staphylococcus aureus [16]) was -9.96%, the inhibition of growth at 40 µg/mL (Escherichia coli [26]) was 2.13% and the inhibition of growth at 120 µg/mL (Staphylococcus aureus [27]) was -9.38%. For the same compound, the inhibition of growth at 240 µg/mL (Staphylococcus aureus [28]) was 1.07%, the inhibition of growth at 50 µg/mL (Escherichia coli [12]) was -0.61% and the inhibition of growth at 75 µg/mL (Escherichia coli [13]) was -0.65%.
Work on `Cc1ncc([N+](=O)[O-])n1CCOC(=O)[C@H](Cc1ccccc1)NC(=O)OCc1ccccc1` yielded an inhibition of growth at 300 µg/mL (Staphylococcus aureus [10]) of 20.5%, an inhibition of growth at 75 µg/mL (Staphylococcus aureus [11]) of -0.03% and an inhibition of growth at 50 µg/mL (Escherichia coli [12]) of 4.44%. For the same compound, the inhibition of growth at 75 µg/mL (Escherichia coli [13]) was 5.73%, the inhibition of growth at 150 µg/mL (Staphylococcus aureus [14]) was 6.66% and the inhibition of growth at 100 µg/mL (Escherichia coli [15]) was 7.7%.
